Measured values taken from PMC4067939 (Bioorganic & medicinal chemistry, 2014).
“Also recorded” adds a separate entry of the source.

Experiments:
[1] = tested on: monoclonal protein trafficking in RPMI-8226 cells; experiment: Monoclonal protein quantitation; format: cell-based, human; conditions: 10 µM, 48 hours, Figure 5
Summary of the method: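 Cells were lysed in RIPA with protease/phosphatase inhibitors and protein measured by BCA. Intracellular lambda light chain was quantified by human lambda light chain ELISA. Results are % untreated control, mean ± SD, n=3, unpaired two-tailed t-test (α 0.05).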

[2] = tested on: Rab6 geranylgeranylation in RPMI-8226 cells; format: cell-based, human; conditions: 10 µM, 48 hours, Figure 3A
Summary of the method: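 Triton X-114 lysis gave aqueous (cytosolic) and detergent (membrane) fractions. Equal protein (BCA) was run on SDS-PAGE and blotted to PVDF for Rab6 with HRP/ECL detection. Loading controls were β-tubulin (aqueous) and calnexin (detergent). Gels represent two independent experiments.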

[3] = tested on: intracellular GGPP levels in RPMI-8226 cells; experiment: Measurement of intracellular GGPP levels in RPMI-8226 cells; format: cell-based, human; conditions: 1 µM, 24 hours, Figure 4
Summary of the method: (§1)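 Isoprenoid pyrophosphates were extracted in butanol/75mM ammonium hydroxide/ethanol (1:1.25:2.75) and dried under nitrogen. FPP was coupled to fluorescent GCVLS by FTase and GGPP to GCVLL by GGTase I. Peptides were quantified by reversed-phase HPLC-fluorescence. Results are % untreated control, mean ± SD, n=2, unpaired two-tailed t-test.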

[4] = tested on: intracellular FPP levels in RPMI-8226 cells; experiment: Measurement of intracellular FPP levels in RPMI-8226 cells; format: cell-based, human; conditions: 1 µM, 24 hours, Figure 4
Summary of the method: as §1

[5] = molecular target: T1, GGTase II (Rattus norvegicus, UniProt Q08602+Q08603); conditions: ref our prior studies; cited from earlier work
T1 sequence (Q08602 1-567): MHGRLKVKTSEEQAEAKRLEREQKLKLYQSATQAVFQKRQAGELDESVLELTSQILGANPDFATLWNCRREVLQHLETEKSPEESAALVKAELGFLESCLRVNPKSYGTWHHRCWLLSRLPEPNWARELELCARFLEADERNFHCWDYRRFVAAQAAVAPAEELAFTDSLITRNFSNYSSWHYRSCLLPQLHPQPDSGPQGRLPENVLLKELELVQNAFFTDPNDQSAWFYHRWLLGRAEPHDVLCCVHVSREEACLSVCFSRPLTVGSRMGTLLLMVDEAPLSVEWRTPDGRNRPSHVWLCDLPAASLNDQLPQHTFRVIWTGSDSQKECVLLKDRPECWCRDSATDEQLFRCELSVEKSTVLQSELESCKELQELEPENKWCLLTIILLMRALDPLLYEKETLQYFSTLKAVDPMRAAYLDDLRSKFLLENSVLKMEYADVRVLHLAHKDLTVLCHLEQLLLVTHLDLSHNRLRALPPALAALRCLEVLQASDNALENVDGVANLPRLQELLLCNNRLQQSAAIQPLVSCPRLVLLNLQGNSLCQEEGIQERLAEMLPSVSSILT
T1 sequence (Q08603 1-331): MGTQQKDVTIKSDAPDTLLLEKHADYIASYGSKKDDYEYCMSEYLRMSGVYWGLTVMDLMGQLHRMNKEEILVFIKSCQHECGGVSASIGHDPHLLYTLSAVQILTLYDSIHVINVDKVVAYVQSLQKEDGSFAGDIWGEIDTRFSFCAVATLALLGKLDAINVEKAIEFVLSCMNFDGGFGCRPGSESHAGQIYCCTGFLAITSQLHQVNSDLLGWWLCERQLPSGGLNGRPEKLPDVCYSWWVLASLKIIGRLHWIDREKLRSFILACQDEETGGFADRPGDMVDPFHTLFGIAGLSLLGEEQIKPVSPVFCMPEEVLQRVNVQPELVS

[6] = tested on: Rap1a geranylgeranylation in RPMI-8226 cells; experiment: Immunoblot of unmodified Rap1a in RPMI-8226 cells; format: cell-based, human; conditions: 48 hours; for disruption of Rap1a geranylgeranylation (accumulation of unmodified Rap1a): 10 µM, Figure 3A; for concentration at which unmodified Rap1a is observed: tested at 0.1, 1, 10 µM
Summary of the method: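 Whole-cell lysates were made in RIPA buffer with protease/phosphatase inhibitors, BCA-normalised, and run on SDS-PAGE/PVDF immunoblot. The antibody recognises only unmodified Rap1a; β-tubulin was the loading control; detection was HRP/ECL. Gels represent two independent experiments.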

[7] = molecular target: T1, GGTase II; experiment: GGTase II enzyme assay; format: biochemical; conditions: for inhibitory activity against GGTase II: at concentrations up to 1 mM
Summary of the method: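 Reaction mix: 30 nM recombinant GGTase II, 2 µM His-tagged Rab1A (E. coli-expressed, Ni-NTA purified) and 1 µM REP-2 in 50 mM sodium HEPES, 5 mM MgCl₂, 1 mM DTT, 1 mM NP-40, ±test compound. Started with 5 µM [³H]-GGPP, 20 min at 37 °C, stopped with 10% HCl/EtOH. P-81 filters were EtOH-washed and scintillation-counted. IC50 came from concentration-response curves.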

[8] = molecular target: T2, GGDPS (Homo sapiens, UniProt O95749); conditions: cited from earlier work
T2 sequence (O95749 1-300): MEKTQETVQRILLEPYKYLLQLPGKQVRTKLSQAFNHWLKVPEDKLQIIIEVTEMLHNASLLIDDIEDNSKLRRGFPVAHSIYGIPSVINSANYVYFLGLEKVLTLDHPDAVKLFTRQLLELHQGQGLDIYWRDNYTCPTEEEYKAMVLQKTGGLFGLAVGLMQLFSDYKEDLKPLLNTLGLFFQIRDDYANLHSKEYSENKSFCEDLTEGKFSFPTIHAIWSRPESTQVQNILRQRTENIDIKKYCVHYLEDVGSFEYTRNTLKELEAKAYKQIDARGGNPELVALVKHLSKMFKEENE

[9] = molecular target: T2, GGDPS; experiment: GGDPS enzyme assay; format: biochemical; conditions: in vitro enzyme assay
[10] = molecular target: FTase (Rattus norvegicus, UniProt Q02293+Q04631); experiment: FTase enzyme assay; format: biochemical
Summary of the method: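 Ran 1 h at 30 °C, then ice and acetonitrile/5% HCl stop. Centrifuged supernatant went to HPLC with fluorescence detection of prenylated peptide. IC50 came from concentration-response curves.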

| IC50 [7] | Compound | effect on intracellular lambda light chain levels [1] | disruption of Rab6 geranylgeranylation (Rab6 in aqueous fraction) [2] | disruption of Rap1a geranylgeranylation (accumulation of unmodified Rap1a) [6] | inhibitory activity against GGTase II [7] | other results |
| --- | --- | --- | --- | --- | --- | --- |
| > 1000 µM | CC(C)=CCCC(C)=CCn1cc(CC(P(=O)([O-])[O-])P(=O)([O-])[O-])nn1.[Na+].[Na+].[Na+].[Na+] [Compound 1] | induces an accumulation of intracellular lambda light chain equivalent to that induced by the positive control DGBP | A similar pattern was displayed | A similar pattern was displayed | – | effect on intracellular GGPP levels [3]: decreased GGPP levels; effect on intracellular FPP levels [4]: increased FPP levels; inhibition of GGTase II [5]: does not inhibit GGTase II |
| – | CC(C)=CCC/C(C)=C/CC/C(C)=C/CC(P(=O)(O)O)P(=O)(O)O [Compound 21, 2E,6E-farnesyl bisphosphonate] | – | – | – | – | fold more potent than the 2E,6Z-isomer 22 ([8]; ref earlier studies): about 6 fold |
| – | 2E,6Z-farnesylbisphosphonate [Compound 22] | – | – | – | – | fold less potent GGDPS inhibitor than the 2E,6E-isomer ([8]; farnesyl bisphosphonate isomers): approximately 6 fold |
| – | CC(C)=CCC/C(C)=C/CC(C/C=C(\C)CCC=C(C)C)(P(=O)(O)O)P(=O)(O)O [DGBP, digeranyl bisphosphonate, reference compound] | accumulation of intracellular lambda light chain | accumulation of unmodified Rap1a and Rab6 | accumulation of unmodified Rap1a and Rab6 | – | concentration at which unmodified Rap1a is observed ([6]; Figure 3B): 10 µM; mode of GGDPS inhibition [8]: competitive with respect to FPP as opposed to IPP |
| – | CC(C)=CCCC(C)=CCC(P(=O)(O)O)P(=O)(O)O [geranyl bisphosphonate] | – | – | – | – | potency relative to the corresponding neryl bisphosphonate ([8]; monoalkyl series): at least one order of magnitude more potent |
| > 1000 µM | CC(C)=CCC[C@]1(C)O[C@@H]1Cn1cc(CC(P(=O)([O-])[O-])P(=O)([O-])[O-])nn1.[Na+].[Na+].[Na+].[Na+] (racemic) [Compound 20, Sodium (Z)-(2-(1-((3-methyl-3-(4-methylpent-3-en-1-yl)oxiran-2-yl)methyl)-1H-1,2,3-triazol-4-yl)ethane-1,1-diyl)bis(phosphonate)] | – | neither of the epoxide derivatives (12 and 20) displayed activity in this assay | neither of the epoxide derivatives (12 and 20) displayed activity in this assay | neither of the individual olefin isomers (11 or 19) nor the related epoxides (12 or 20) displayed inhibitory activity | GGDPS activity, comparison in words [9]: reduces the activity against GGDPS to a level comparable to the geranyl triazole |
| – | CC(C)=CCC/C(C)=C\CC(C/C=C(/C)CCC=C(C)C)(P(=O)(O)O)P(=O)(O)O [dineryl bisphosphonate] | – | – | – | – | fold less potent GGDPS inhibitor than DGBP [8]: approximately 14 fold |
| > 1000 µM | CC(C)=CCC/C(C)=C\Cn1cc(CC(P(=O)([O-])[O-])P(=O)([O-])[O-])nn1.[Na+].[Na+].[Na+].[Na+] [Compound 19, Sodium (Z)-(2-(1-(3,7-dimethylocta-2,6-dien-1-yl)-1H-1,2,3-triazol-4-yl)ethane-1,1-diyl)bis(phosphonate)] | This activity is a consequence of the neryl triazole 19; also recorded: disrupts monoclonal protein trafficking | effectively disrupted both Rap1a and Rab6 geranylation | effectively disrupted both Rap1a and Rab6 geranylation | neither of the individual olefin isomers (11 or 19) nor the related epoxides (12 or 20) displayed inhibitory activity | effect on intracellular GGPP levels [3]: even more potently decreased GGPP levels; also recorded: depletes cells of GGPP; effect on intracellular FPP levels [4]: increased FPP levels; also recorded: increases intracellular FPP levels; GGDPS activity, comparison in words [9]: slightly less potent; concentration at which unmodified Rap1a is observed ([6]; Figure 3B): 1 µM |
| > 1000 µM | CC(C)=CCC[C@@]1(C)O[C@@H]1Cn1cc(CC(P(=O)([O-])[O-])P(=O)([O-])[O-])nn1.[Na+].[Na+].[Na+].[Na+] (racemic) [Compound 12, Sodium (E)-(2-(1-((3-methyl-3-(4-methylpent-3-en-1-yl)oxiran-2-yl)methyl)-1H-1,2,3-triazol-4-yl)ethane-1,1-diyl)bis(phosphonate)] | – | neither of the epoxide derivatives (12 and 20) displayed activity in this assay | neither of the epoxide derivatives (12 and 20) displayed activity in this assay | neither of the individual olefin isomers (11 or 19) nor the related epoxides (12 or 20) displayed inhibitory activity | – |
| – | CC(C)=CCCC(C)=CCC(CC=C(C)CCC=C(C)C)(P(=O)(O)O)P(=O)(O)O [geranyl/neryl] | – | – | – | – | fold less potent GGDPS inhibitor than DGBP [8]: approximately 14 fold |
| > 1000 µM | CC(C)=CCC/C(C)=C/Cn1cc(CC(P(=O)([O-])[O-])P(=O)([O-])[O-])nn1.[Na+].[Na+].[Na+].[Na+] [Compound 11, Sodium (E)-(2-(1-(3,7-dimethylocta-2,6-dien-1-yl)-1H-1,2,3-triazol-4-yl)ethane-1,1-diyl)bis(phosphonate)] | has no effect on intracellular light chain levels | – | only weakly disrupted Rap1a geranylgeranylation | neither of the individual olefin isomers (11 or 19) nor the related epoxides (12 or 20) displayed inhibitory activity | disruption of Rap1a geranylgeranylation at 10 µM ([6]; Figure 3B): only weakly disrupted Rap1a geranylgeranylation; IC50 [10]: > 500 µM |
